# NF-kB neuron act: NF-kB expression increase, human neuronal cells | 190,000 tested, 1.6% active | fold change at 12.5 µM | NF-kB reporter expression; active compounds read high; in the data active means fold change above about 3.3
# p97 ATPase inh: blocks human p97 ATPase activity | P55072 | recombinant p97 ATPase, Kinase-Glo ATP luminescence, 3 h | inhibition, % at 8 µM | 220,000 tested, 0.42% active; in the data active means inhibition above about 15%
# APP 5'UTR act: activates APP 5'UTR luciferase reporter | SH-SY5Y APP 5'UTR luciferase reporter, luminescence; zero percent = DMSO vehicle wells | activation, % at 2 µM | 190,000 tested, 1% active;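 active means activation above a set limit, based on mean plus 3 SD of controls, cut at about 140% in these data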
# Wee1 degr inh: blocks degradation of human Wee1 kinase. reporter increase, % at 5 µM. AID 1321. P30291. HeLa Luc-Wee1K328M stability, luciferase luminescence; 100% = proteasome inhibitor MG132 effect. 220,000 tested, 1.2% active;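 active means activation above the mean of all tested compounds plus 3 SD, set per screening run, cut at about 8.8% in these data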;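 further: cells exposed to compound for 20 h before luminescence read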
# MDM2 E3 inh: inhibitors of human Mdm2 E3 ubiquitin ligase; AID 1230; Q00987; 210,000 tested, 0.11% active; signal enhancement, % at 5 µM; cell-based MDM2 ubiquitination luciferase reporter, 2 h; 0 = plate control, 100 = twice control, blank-subtracted;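 active means signal enhancement of 30% or more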;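 further: luminescence tracks abundance of the self-degrading MDM2-luciferase fusion protein; higher signal means inhibition of MDM2 E3 ligase activity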
# Target sequence (Q00987 whole entry, looked up, the tested form may be a part): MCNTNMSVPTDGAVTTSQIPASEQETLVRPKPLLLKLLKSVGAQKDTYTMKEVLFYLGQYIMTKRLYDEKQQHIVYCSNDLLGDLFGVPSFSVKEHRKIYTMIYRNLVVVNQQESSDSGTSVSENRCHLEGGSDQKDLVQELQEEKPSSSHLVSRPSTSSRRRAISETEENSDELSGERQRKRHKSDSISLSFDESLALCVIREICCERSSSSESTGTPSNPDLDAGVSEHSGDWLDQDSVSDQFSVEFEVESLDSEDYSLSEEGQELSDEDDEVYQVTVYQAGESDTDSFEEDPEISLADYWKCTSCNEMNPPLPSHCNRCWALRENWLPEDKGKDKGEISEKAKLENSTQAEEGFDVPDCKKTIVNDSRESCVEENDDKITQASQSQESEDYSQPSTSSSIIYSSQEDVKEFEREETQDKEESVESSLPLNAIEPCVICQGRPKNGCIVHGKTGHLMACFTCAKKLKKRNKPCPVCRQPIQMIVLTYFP
#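 Assay system: stable mammalian line carrying autodegrading MDM2–luciferase fusion reporter; Input: 2000 cells in each well; Compound dosing: single-point 5 µM; Schedule: 2 h compound exposure at 37 °C; Signal: SteadyLite luciferase luminescence after 15 min room-temperature reagent incubation; Evaluation: % luminescence enhancement versus blank-corrected plate control mean; Benchmarks: plate controls and plate blanks.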
# STAT1 activator: increases IFN-gamma driven STAT1 reporter signal. AID 932. 200,000 tested, 2.6% active. activation (% of control), % at 5.5 µM. NIH 3T3 STAT1-luciferase reporter, luminescence; 100% = IFN-gamma alone, no compound;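 active means activation above the screen-wide mean activation plus 3 SD, cut at about 130% in these data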
# p97 inh conf: confirmation of human p97 ATPase inhibitors; shares compounds with p97 ATPase inh; recombinant p97 ATPase, Kinase-Glo ATP luminescence; inhibition, % at 8 µM; 760 tested, 44% active;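 active means percent inhibition of p97 ATPase above a set limit, the primary screen's mean plus 3 SD, cut at about 15% in these data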
# Numbers stand for hits; – = inactive; · = no result shown. Shown are actives, neighbours in structure and some others; about 4.6% of the full set was active somewhere.
SMILES,NF-kB neuron act,p97 ATPase inh,APP 5'UTR act,Wee1 degr inh,MDM2 E3 inh,STAT1 activator,p97 inh conf
CC(=O)Oc1cc2cccc(OC(C)=O)c(=O)c2c(OC(C)=O)c1OC(C)=O,–,29,–,–,–,–,–
CCOC(=O)C1CCCN(S(=O)(=O)c2cn(C)c(=O)n(C)c2=O)C1 (centres undefined),–,17,–,–,–,–,–
O=c1cc2oc3cc(O)c(O)cc3c(-c3ccccc3O)c-2cc1O,·,29,·,–,–,·,36
Cc1ccc(-n2[nH]c(C)c(C=Nc3ccc(S(=O)(=O)N4CCOCC4)cc3)c2=O)c(C)c1,–,–,–,–,–,–,·
O=C(Nc1ccc(Nc2ccccc2)cc1)C1CC1,–,–,–,–,–,–,·
COc1cc2c(C#N)c(N3CCCC3)nc(N)c2c(N)n1,·,26,·,–,–,·,–
CC(=O)N(C(C)=O)c1nc(-c2ccccc2)cn1/N=C/c1cccc([N+](=O)[O-])c1,·,18,·,–,–,·,24
NC(=O)c1ccccc1OC1CCC1,·,–,·,–,–,·,·
C=CCNC(=O)C(C#N)c1nc2ccccc2nc1N1CCCCCC1 (centres undefined),–,21,–,–,–,–,–
Oc1[nH]c(=S)sc1/C=C1\C(c2ccccc2)=Nc2ccccc21,–,23,–,–,–,–,53
O=C(O)c1ccccc1SCC(=O)N1c2ccccc2Sc2ccccc21,–,66,–,–,–,–,–
CCN(CC)S(=O)(=O)c1ccc(NC(=O)COC(=O)CCc2cc(OC)c(OC)c(OC)c2)cc1,–,–,–,–,–,–,·
CCCC1CC(c2csc(N)n2)CCO1 (centres undefined),–,–,–,–,–,–,·
COc1cccc(CNC(=O)C2=Cc3cccc(OC)c3OC2)c1,–,–,–,–,–,–,·
O=C(COc1ncnc2cc([N+](=O)[O-])ccc12)NCCc1ccc(Cl)cc1,–,15,–,–,–,–,–
CCOC(=O)c1c(CC(C)C)csc1NC(=O)c1ccccc1C(=O)O,·,18,·,–,–,·,22
CN(C)S(=O)(=O)Oc1ccc(C(=O)Nc2ccc([N+](=O)[O-])cc2)cc1,–,–,–,–,–,–,·
O=C(COC(=O)c1ccc2c(c1Cl)C(=O)c1ccccc1C2=O)NC1CC1,–,25,–,–,–,–,22
COC(=O)C(=Cc1ccccc1[N+](=O)[O-])C(=O)OC,·,–,·,–,–,·,·
Cc1cc(-c2n[nH]c(=S)n2/N=C/C=C/c2ccco2)n[nH]1,·,24,·,–,–,·,–
CC(C)OC(=O)COc1cc(O)c2c(=O)cc(-c3ccccc3)oc2c1,·,–,·,–,–,·,·
Cc1ccc(C(C(=O)NCc2ccco2)N(C(=O)Cn2nnc3ccccc32)c2ccccc2)o1 (centres undefined),–,16,–,–,–,–,–
N#CC(c1nc2ccccc2nc1N1CCCC1)S(=O)(=O)c1ccccc1 (centres undefined),–,17,–,–,–,–,–
Oc1ccccc1Nc1nc(NCc2ccccc2)c2ccccc2n1,–,26,–,–,–,–,31
Cc1cc2nn(-c3cccc4ccccc34)nc2cc1N,–,–,–,–,–,–,·
SMILES,NF-kB neuron act,p97 ATPase inh,APP 5'UTR act,Wee1 degr inh,MDM2 E3 inh,STAT1 activator,p97 inh conf
Oc1ccc(NC(=S)N=Nc2c(O)[nH]c3ccc(Br)cc23)cc1,–,21,–,–,–,–,21
CCn1c(SCC(=O)Nc2nc(-c3ccc(C)cc3)cs2)nnc1-c1ccccc1,–,–,–,–,–,–,·
O=C(CSc1nc(C2CCCCC2)n(-c2ccccc2)n1)NCC(F)(F)F,–,–,–,–,·,–,·
COc1ccc2[nH]cc(C(=O)CCl)c2c1,·,42,–,–,·,·,46
S=C(Nc1ccc(Oc2ccc(NC(=S)NC3CCCCC3)cc2)cc1)NC1CCCCC1,–,–,–,–,–,–,·
Cc1nn(-c2ccccc2)c(Cl)c1/C=N/NC(=O)c1ccc(CNc2ccccc2)o1,–,–,–,–,–,–,·
O=C(Cc1cccs1)N/N=C/C=C\c1ccco1,–,–,–,–,–,–,·
Oc1cccc2cc3cccc(O)c3c(O)c12,–,15,–,–,–,–,–
COC(=O)CC1C(=O)NCCN1C(=O)c1sc2ccccc2c1Cl (centres undefined),·,–,·,–,–,·,·
CCc1cc(C(=O)NNC(=S)NCc2ccccc2)cs1,–,–,–,–,–,–,·
COCCNC(=O)C1CCN(S(=O)(=O)c2c(C)noc2/C=C/c2cccs2)CC1,·,–,·,–,–,·,·
Cc1ccc(C(=O)N/N=C\c2sccc2C)cn1,–,–,–,–,–,–,·
O=C(O)CCc1nc(-c2ccc(Cl)cc2)no1,–,20,–,–,–,–,–
S=c1[nH]nc(-c2ccc(Cl)cc2)n1/N=C/C=C/c1ccco1,·,16,·,–,–,·,–
Oc1ccc(N=Cc2ccc(O)c(O)c2)cc1,–,21,–,–,–,–,–
Oc1cccc(NC(=S)N=Nc2c(O)[nH]c3ccc(Br)cc23)c1,·,25,·,–,–,·,23
Nc1ccc(N2CCOCC2)c2nonc12,–,47,–,–,–,–,–
Oc1ccc(/C=N/NC(=S)Nc2cccnc2)c(O)c1,–,19,–,–,–,–,26
Cc1c(Br)c(O)c(Br)c2sc(=O)oc12,·,22,·,–,–,·,–
CC(C)N(CCNC(=O)c1oc(=O)c2ccccc2c1-c1ccccc1)Cc1ccco1,–,–,–,–,–,–,·
O=C(Cn1c(-c2ccccc2)noc1=O)Nc1ccc(N2CCCCCC2)cc1,–,16,–,–,–,–,–
COc1ccccc1C(=O)C1CCCN(C(=O)c2ccccn2)C1 (centres undefined),–,–,–,–,–,–,·
O=[N+]([O-])c1ccc(O)c(C=Nc2ccc3c(c2)OCO3)c1,·,–,·,–,–,·,·
CSCCC(NS(=O)(=O)c1ccc(Cl)cc1)C(=O)OCC(=O)NC12CC3CC(CC(C3)C1)C2 (centres undefined),–,22,–,–,–,–,–
Cc1ccc(C)c(NC(=O)CSc2nc(N)c(NC(=O)c3cccs3)c(=O)[nH]2)c1,–,–,–,–,·,–,·
SMILES,NF-kB neuron act,p97 ATPase inh,APP 5'UTR act,Wee1 degr inh,MDM2 E3 inh,STAT1 activator,p97 inh conf
Nc1nc(N)c2cc(Sc3ccc4ccccc4c3)ccc2n1,·,15,·,–,–,·,24
C=CCn1c(NC(=O)c2ccccc2Cl)c(C#N)c2nc3ccccc3nc21,–,43,–,–,–,–,28
O=C(CCn1c(=S)oc2ccccc21)NC1CCCCCC1,·,16,·,–,–,·,–
CCCCn1c(NC(C)=O)c(C#N)c2nc3ccccc3nc21,–,30,–,–,–,–,–
O=C1CN(C(=O)COc2ccc(Br)cc2Br)c2ccccc2N1,–,–,–,–,–,–,·
Cc1cccc(N=C2NN=C(c3c(C)[nH]c4ccccc34)CS2)c1,–,–,–,–,–,–,·
